Only some compounds are listed: those with a hit (about 3.1% of all), similar ones and a draw of the others.
KCNQ1 act – potentiates or activates the human KCNQ1 potassium channel. P51787. CHO-K1 KCNQ1, thallium flux FluxOR fluorescence; stronger effect = higher value. B-score at 10 µM. 310,000 tested, 0.35% active;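 active = fluorescence ratio B-score, a plate-corrected score, at least three library SD, with initial intensity B-score within 5 SD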
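Medium – assay buffer, equal DMSO in all wells · Material – CHO-K1 cell line with stable KCNQ1 potassium channel expression · Signal – kinetic FluxOR thallium fluorescence, 10-s 1-Hz baseline, 110-s post-stimulus read · Compound – single concentration per compound, DMSO matched to controls · Schedule – 37 °C overnight plating, 90-min dark dye load, 20-min compound pretreatment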
hERG rescue – hERG (human) protection from proarrhythmic block | Q12809 | CHO-hERG, FluxOR thallium flux, dofetilide IC70 present | activation (rescue from dofetilide block), less the hit threshold, % at 10 µM | 310,000 tested, 0.51% active | AID 1511;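 active = activation above the mean of controls blocked by dofetilide plus 5 SD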;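 also: thallium influx through hERG after potassium depolarization seen as dye fluorescence rise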
KCNQ1 inh – human KCNQ1 channel inhibition. P51787. CHO-K1 KCNQ1, FluxOR thallium flux fluorescence; stronger effect = higher value. B-score at 10 µM. 310,000 tested, 1.3% active. AID 2642;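 active = compounds whose thallium flux B-score, printed positive for inhibition, exceeds three library SD while starting fluorescence stays within three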;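 also: channel opened by potassium depolarization with thallium stimulus after 20 min compound exposure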
KCNK3 block – human KCNK3 channel inhibition, primary screen; B-score at 10 µM; 340,000 tested, 0.84% active; CHO-KCNK3 thallium flux, FluxOR fluorescence; stronger effect = lower value; O14649;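 active = B-score under library mean minus 4 SD, starting fluorescence ratio at most library mean plus 5 SD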;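 also: more negative B-score means stronger inhibition of thallium flux through KCNK3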
Target sequence (O14649 whole entry, looked up): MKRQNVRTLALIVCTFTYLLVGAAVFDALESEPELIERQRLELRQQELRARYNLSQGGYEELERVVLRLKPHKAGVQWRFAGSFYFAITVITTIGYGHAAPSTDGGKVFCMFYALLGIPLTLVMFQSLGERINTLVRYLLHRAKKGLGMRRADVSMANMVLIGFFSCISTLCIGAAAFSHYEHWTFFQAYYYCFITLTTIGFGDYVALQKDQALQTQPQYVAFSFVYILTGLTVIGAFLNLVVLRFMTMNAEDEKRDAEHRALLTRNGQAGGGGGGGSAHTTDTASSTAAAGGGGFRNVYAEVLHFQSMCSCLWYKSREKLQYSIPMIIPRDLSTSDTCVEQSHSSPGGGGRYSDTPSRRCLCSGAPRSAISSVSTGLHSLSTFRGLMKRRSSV
KCNK9 block – inhibitors of human KCNK9 two-pore domain potassium channel; HEK293 KCNK9, FluxOR thallium flux fluorescence; stronger effect = lower value; B-score at 10 µM; 310,000 tested, 1.2% active; AID 488922;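 active = ratio B-score over 3 SD below the library mean, with starting fluorescence within 5 SD of its mean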;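 also: negative B-score means less thallium flux so channel inhibition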
KCNK9 inh conf – confirmation of human KCNK9 potassium channel inhibitors; HEK293 KCNK9 cells, FluxOR thallium flux fluorescence; shares compounds with KCNK9 block; AID 492992; inhibition, % at 10 µM; 4,900 tested, 43% active;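 active = thallium signal inhibited by more than 5 SD of the compound-free buffer control wells, on both duplicate plates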;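 also: 0% = assay buffer control wells without compound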
Kir21 sel – selectivity of KCNK9 modulators against mouse Kir2.1. Kir2.1 cells, FluxOR thallium flux fluorescence. 4,900 tested, 4% active. inhibition, % at 10 µM. shares compounds with KCNK9 block;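 active = thallium signal drop more than 5 SD beyond the mean of the no-compound control wells, seen in both duplicate plates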;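 also: signal is fluorescence rise after thallium addition divided by baseline fluorescence; plate controls were assay buffer only for no effect and full block by chlorpromazine control for full effect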
KCNK9 uninduced – second counter-screen for KCNK9 modulators: effect in non-induced cells; shares compounds with KCNK9 block; inhibition, % at 10 µM; non-induced KCNK9-HEK293, FluxOR thallium flux; 4,900 tested, 40% active;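 active = thallium signal drop beyond 5 SD of the untreated control mean, on both duplicate plates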;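 also: plate controls were buffer only IC0 wells for no effect and SID17386958 at its maximal inhibitory level for full effect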
Active calls of the source: *; i = inactive; . = no result shown.

SMILES | KCNQ1 act | hERG rescue | KCNQ1 inh | KCNK3 block | KCNK9 block | KCNK9 inh conf | Kir21 sel | KCNK9 uninduced
c1ccc(C2CCC3(CC2)Oc2ccccc2C2CC(c4cccnc4)=NN23)cc1 (configuration not stated) | i | -9.3 | i | . | -9.29* | 49.5%* | i | 41.0%*
CN(C)CC/C=C1/c2cc(F)ccc2Sc2ccc(Cl)cc21 | i | -7.3 | i | i | i | i | i | i
Cc1nnc(SCC(=O)Nc2sc3c(c2C(=O)c2ccccc2)CCCC3)s1 | i | -7.8 | i | i | i | i | i | i
CC(NC(=O)C1CCC1)c1ccc(Br)cc1 (configuration not stated) | i | -1.3 | i | i | i | . | . | .
CCOc1ccc(C(=O)NCC(=O)NC(C)CCc2ccccc2)cc1OCC (configuration not stated) | i | -12.3 | i | i | i | . | . | .
Cn1c(SCC(=O)Nc2nccs2)nnc1-c1ccc(S(=O)(=O)N2CCCC2)cc1 | i | -6.8 | i | i | i | . | . | .
C=CCn1c(NC(=O)c2ccc(C)cc2)nc2ccccc21 | i | -4.0 | i | i | i | . | . | .
Cc1ccc(-c2nnc(CSc3nc(C(C)C)nc4sc(C)c(C)c34)o2)cc1 | i | -12.3 | i | i | i | i | i | i
CCCCSc1nnc(-c2ccccc2)c2ccccc12 | i | -16.8 | i | i | -14.7* | 38.0%* | i | 42.5%*
CN(C)S(=O)(=O)c1ccc2nc(NC(=O)c3cccnc3)sc2c1 | i | -6.1 | i | i | i | . | . | .
COC(=O)c1ccccc1NC(=O)C12CC3CC(C1)CC(n1cnc(Cl)n1)(C3)C2 | i | -17.1 | i | i | i | i | i | i
CCOC(=O)c1ccc([N+](=O)[O-])c(CS(=O)(=O)c2ccc(Cl)cc2)c1 | i | -10.7 | i | i | i | . | . | .
Cc1cccc(C)c1OCC(O)CN1CCN(c2ccccc2)CC1 (configuration not stated) | i | -15.6 | i | i | i | i | i | i
CCC(=NCCc1c(C)[nH]c2ccccc12)C1=C(O)CC(c2ccccc2)CC1=O (configuration not stated) | i | -5.6 | i | i | i | i | i | i
CCOC(=O)c1ccc2c(c1)nc(SC(C)C(=O)NCC1CCCO1)n2CC (configuration not stated) | . | . | . | i | . | . | . | .
Cn1c(Sc2ccc(Cl)cc2)c(C=O)c2ccccc21 | i | -7.2 | 7* | i | -8.2* | 57.0%* | i | 46.0%*
CC1(C)CC(=O)C/C(=N\NC(=S)NCc2ccccc2)C1 | i | -7.7 | i | i | i | . | . | .
CCn1c2ccccc2c2cc(NC(=O)c3cccc(OC)c3)ccc21 | i | -20.3 | i | i | -11.9* | 43.0%* | i | 35.5%*
C[C@H](NC(=O)N1CCn2c1nc1ccccc12)C(=O)NCc1ccccc1 | i | -2.6 | i | i | i | . | . | .
CC(=O)c1cccc(NCC(=O)Nc2cccc(S(=O)(=O)N3CCCCC3)c2)c1 | i | -14.4 | i | i | i | . | . | .
O=C(N/N=C/c1cc([N+](=O)[O-])cc(Br)c1O)C12CC3CCC(CC(C3)C1)C2 | 25* | -22.0 | i | i | i | i | i | i
CC/C(=N/Nc1ccccc1Cl)c1cnnc(-c2ccccc2)n1 | i | -16.8 | i | i | -13.5* | i | i | 38.0%*
CCOC(=O)N/N=C/c1cc(C)n(-c2cccc3ccccc23)c1C | i | -5.4 | i | i | -8.31* | 48.5%* | i | 35.5%*
CC(C)CC(=O)Nc1ccc(C(=O)COC(=O)C2CCC2)cc1 | i | -11.2 | i | i | i | . | . | .
Cn1c(CN2CCCC(C(=O)c3ccc4c(c3)OCO4)C2)nc2ccccc21 (configuration not stated) | i | -9.0 | i | i | i | i | i | i
SMILES | KCNQ1 act | hERG rescue | KCNQ1 inh | KCNK3 block | KCNK9 block | KCNK9 inh conf | Kir21 sel | KCNK9 uninduced
CCn1c2ccccc2c2cc(NC(=O)c3cccc(OC)c3OC)ccc21 | i | -9.1 | i | i | i | . | . | .
CC1Cc2ccccc2N1C(=O)CN1CCc2ccccc2C1 (configuration not stated) | i | -13.4 | i | i | i | i | i | i
CC1Cc2ccccc2N1C(=O)c1ccc(N2CCCCC2)c([N+](=O)[O-])c1 (configuration not stated) | i | -12.6 | i | i | -11.2* | 49.0%* | i | 25.0%*
Cn1cc(CN2CCCC(CO)(Cc3ccccc3)C2)c2ccccc21 (configuration not stated) | i | -10.4 | i | i | i | i | i | 28.5%*
CN(CC(=O)Nc1ccc(Cl)cc1)C(=O)CNC(=O)c1cccs1 | . | . | . | i | . | . | . | .
CN1OC[C@@H]2CN(C(=O)CCc3ccccc3)[C@H](c3cccc(N4CCOCC4)c3)C[C@@H]21 | . | . | . | i | . | . | . | .
CC1CCN(C(=O)C2CCN(S(=O)(=O)c3ccc4c(c3)CC(C)N4C(=O)C3CC3)CC2)CC1 (configuration not stated) | i | -6.6 | i | i | i | . | . | .
Cc1cccc(N2C(=O)C3CCCN3C2=S)c1C (configuration not stated) | . | . | . | i | . | . | . | .
Fc1ccc(Cn2c(SCc3ccc(F)c(C(F)(F)F)c3)nnc2C(F)(F)F)cc1 | i | -9.5 | i | i | -10.2* | 41.5%* | i | 44.5%*
O=C(NCCc1ccccn1)c1cncc(Br)c1 | i | -6.4 | i | i | i | . | . | .
COc1ccc(Oc2ccc(N/C=C/C(=O)C(C)(C)C)cc2)cc1 | i | -8.0 | i | i | i | i | i | i
O=c1c2ccccc2ncn1CCCSc1ccccc1 | i | -10.0 | i | i | i | i | i | 29.5%*
Nc1nnc(SCC(=O)NC2CCCCCC2)s1 | i | -8.8 | i | i | i | . | . | .
C=CCc1cccc(Cl)c1OCCON1C(=O)CCC1=O | i | -12.8 | i | i | i | . | . | .
Cc1ccc(NC(=O)CN(C)Cc2cccs2)cc1Cl | i | -12.5 | i | i | -16.2* | 68.0%* | i | 32.5%*
Cc1cc(C)c(S(=O)(=O)N2CCOCC2)c(C)c1N(C)S(=O)(=O)c1ccccc1 | i | -16.1 | i | i | i | . | . | .
